# HCT116 bCat-KO = beta-catenin-lacking colon tumor cell growth suppression; HCT116 beta-catenin knockout viability, CellTiter-Glo, 60 h; hits give low values; viability, % at 10 µM; 140,000 compounds, 1.5% hits; AID 818;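 active = viability at or under a set limit, the compound median less 4 SD, cut at about 6% in these data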;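 also: 0% = Hyamine 1622 control at 20 µM and 100% = untreated cell control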
# H69AR growth 86K = growth inhibitors of human H69AR lung tumor cells | AID 598 | 85,000 compounds, 6% hits | viability, % at 10 µM | H69AR lung tumor viability, ATP luminescence, 72 h; hits give low values;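 active = viability at or below 40%; inactive = viability above 40%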;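 also: multidrug resistant small cell line overexpressing MRP-1 efflux transporter; 100% = mean luminescence of untreated control wells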
# PTEN del growth = PTEN-deleted cell growth suppression. HCT116 PTEN-null viability, CellTiter-Glo, 60 h; hits give low values. viability, % at 10 µM. 140,000 compounds, 1.2% hits;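 active = viability at or below a set limit, 4 SD under the median of all tested compounds, cut at about 3.7% in these data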;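 also: PTEN knockout HCT116 line with beta catenin targeted HCT116 as companion control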
# Lung fibro prol = blocks proliferation of human lung fibroblasts. LL 47 human lung fibroblast viability, ATP luminescence; hits give low values. viability, % at 10 µM. 85,000 compounds, 1.1% hits. AID 719;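 active = viability at or below 50% in the single dose screen; inactive = viability above 50%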;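 also: compound exposure lasted 72 h before the ATP readout; 100% = median luminescence of untreated cell-only wells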
#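 Material: human lung fibroblast line LL 47, low passage; Evaluation: viability percentage against median untreated-cell control; Buffer or medium: 15% FBS in IMEM; Incubation: 72 h compound exposure at 37 °C after overnight plating; Dosing: 0.1% DMSO in all compound wells; Measured by: CellTiter-Glo luminescence.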
# HUVEC inhibit = blocks proliferation of human endothelial cells; AID 648; 86,000 compounds, 1.1% hits; HUVEC proliferation, CellTiter-Glo luminescence, 72 h; hits give low values; viability, % at 10 µM (by protocol);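 active = viability at or below 30%; inactive = viability above 30%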;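 also: 100% = median luminescence of DMSO-only cell control wells on each plate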
# * hit, by the source's call; · = no result given. Many of the other results were omitted from the sample, so hits are more common in it than they were.
SMILES,HCT116 bCat-KO,H69AR growth 86K,PTEN del growth,Lung fibro prol,HUVEC inhibit
CCC(=O)N1CCc2cc(Br)cc(S(=O)(=O)N3CCCCCC3)c21,85.7,74.8,78.8,104.3,100.0
COc1ccc(-c2cc(C(=O)N3CCN(c4ccccn4)CC3)c3ccccc3n2)cc1,38.4,15.8*,29.9,93.3,58.8
CC(C)CCn1c(SCc2ccc(Cl)cc2)nc2c1c(=O)[nH]c(=O)n2C,71.7,28.3*,84.8,75.0,65.5
O=C(Nc1ccc(F)cc1)c1nsc(Cl)c1Cl,83.5,37.1*,80.7,99.8,87.4
CCOC(=O)c1oc2ccc(Br)cc2c1NC(=O)CN1CCN(C)CC1,4.4*,51.1,4.8,81.1,68.8
N/C(=N\c1nc2ccccc2o1)NC(=O)c1ccccc1NC(=O)c1ccccc1,72.1,27.4*,85.3,70.3,70.0
O=C(Nc1ncc(C(F)(F)F)cc1Cl)C1COc2ccccc2O1 (stereo not drawn),106.0,102.4,104.2,103.4,100.2
CCC1Oc2ccc(C)cc2N(Cc2cccc(C)c2)C1=O (stereo not drawn),90.4,·,92.9,·,·
CN1C/C(=C/c2ccsc2)C(=O)/C(=C/c2ccsc2)C1,3.5*,·,3.1*,·,·
O=C1/C(=C/c2cccnc2)Oc2cc(OS(=O)(=O)c3ccccc3)ccc21,80.7,3.4*,70.6,105.3,90.6
Cc1cc(C)nc(-n2nc(C)cc2NC(=O)COC(=O)CCC(=O)c2cccs2)n1,98.8,82.2,95.3,99.5,92.2
CCOC(=O)c1c(NC(=O)CSc2nnnn2-c2ccc3c(c2)OCCO3)sc(C)c1C,76.8,36.1*,81.8,86.8,92.7
CC(=O)c1cccc(NC(=O)C(OC(=O)c2ccccc2NS(=O)(=O)c2cccs2)c2ccccc2)c1 (stereo not drawn),86.6,·,79.9,·,·
CCOc1ccc(Cl)cc1S(=O)(=O)n1cnc2ccccc21,46.5,19.9*,43.0,61.8,58.8
CCOCCCNC(=O)C1CCN(c2cc(C)nc3c(-c4ccc(OC)c(OC)c4)c(C)nn23)CC1,71.8,32.9*,63.3,105.7,105.9
CCOC(=O)c1c(CSc2ccccc2)n(C)c2cc(Br)c(OCC(O)CNC(CO)(CO)CO)cc12 (stereo not drawn),1.5*,·,2.1*,·,·
CCc1cc2cc3c(cc2nc1SCC(=O)Nc1cc(C)on1)OCO3,14.4,30.0*,30.1,75.3,42.5
COc1ccc(-c2cc(C#N)nc(N3CCNCC3)n2)cc1,0.6*,1.4*,0.4*,2.0*,51.3
CCCN(CCC)C(=O)CSc1nc2ccccc2c(=O)n1C1CCCC1,68.8,30.8*,66.0,91.1,103.2
CN1CCN(S(=O)(=O)c2cccc(S(=O)(=O)c3ccc(Cl)c(Cl)c3)c2)CC1,85.7,93.8,82.4,87.2,100.3
CCCCCn1c(N)c(-c2nc3ccccc3s2)c2c([N+](=O)[O-])nn(C)c(=O)c21,26.6,14.6*,8.1,59.7,53.5
N#CCSc1nc2ccccc2c(=O)n1CCC(=O)NCCc1ccccc1,95.4,96.2,103.4,99.6,89.7
CN(c1ccc(C(=O)N2CCN(Cc3ccc4c(c3)OCO4)CC2)cc1)S(=O)(=O)c1ccccc1,33.0,96.5,30.3,94.0,86.0
CCN(C=NC1=NN(c2cccc(C(F)(F)F)c2)CC1)CC,94.2,·,82.0,·,·
CCOc1cc(-c2nc3ccccn3c2NCC2CCCO2)ccc1O (stereo not drawn),71.7,27.6*,72.4,97.7,69.6
SMILES,HCT116 bCat-KO,H69AR growth 86K,PTEN del growth,Lung fibro prol,HUVEC inhibit
CCn1c(SCc2nc3ccccc3[nH]2)nnc1-c1cnccn1,97.8,87.0,105.1,101.7,94.9
Cc1cc(C)n(-c2nnc(NC(C)(C)C)nn2)n1,83.5,·,95.1,·,·
CCCc1cc(-c2[nH]ncc2-c2ccc3c(c2)OCCCO3)c(O)cc1OC,63.3,17.6*,62.2,80.0,5.5*
Cc1[nH]c(=O)[nH]c1C(=O)CCCCC(=O)OCC(=O)Nc1ccccn1,106.0,96.0,106.0,107.2,82.0
Cc1ccc(C(=O)CSC2=C(C#N)C(c3ccco3)C3=C(CC(C)(C)CC3=O)N2)cc1 (stereo not drawn),89.7,70.3,89.0,86.2,78.9
COC(=O)c1ccc(C(=O)OC)c(NC(=O)COC(=O)c2ccccc2OC)c1,89.7,·,98.5,·,·
CCOc1cc2[nH]c(=O)n(CCCCCC(=O)NCc3ccco3)c(=O)c2cc1OCC,105.3,95.2,89.1,97.5,58.9
COc1ccc(Cl)cc1NC(=O)NC1CCCCC1,83.2,79.8,69.1,99.9,88.0
C/C(Cl)=C/Cn1c(SCc2ccc(Cl)cc2)nc2c1c(=O)[nH]c(=O)n2C,92.5,50.1,86.3,101.0,92.7
OC(CNCC1CCCO1)Cn1c2ccccc2c2ccccc21 (stereo not drawn),74.4,73.2,67.4,82.9,81.4
CCn1c(/C=C/Nc2ccccc2)[n+](CC)c2ccc(Cl)cc21,47.5,·,46.8,·,·
CCCCCCn1c(SCC(=O)c2c(N)n(C)c(=O)n(C)c2=O)nc2ccccc21,50.8,24.1*,46.8,40.2*,50.1
